Source: ChEMBL document CHEMBL2311528, “Synthesis of spirolactone-type diterpenoid derivatives from kaurene-type oridonin with improved antiproliferative effects and their apoptosis-inducing activity in human hepatoma Bel-7402 cells” (Eur J Med Chem, 2013)

Tests used:
Type in all cases: functional, cell-based
Bel-7402 = assay: Antiproliferative activity against human Bel7402 cells assessed as growth inhibition by MTT assay
In short: (§1)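 Cells treated in triplicate over a range of concentrations at 37 °C in humidified 5% CO2. At 72 h, MTT (5 mg/mL) was added for 4 h, followed by DMSO solubilisation and OD at 490 nm. IC50 is the concentration giving 50% growth inhibition, reported as mean ± S.D. of three independent experiments.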

[1] = Antiproliferative activity against human CaEs17 cells assessed as growth inhibition by MTT assay; in short: as §1
MGC-803 = assay: Antiproliferative activity against human MGC803 cells assessed as growth inhibition by MTT assay; in short: as §1
K562 = assay: Antiproliferative activity against human K562 cells assessed as growth inhibition by MTT assay
In short: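 K562 cells in log phase seeded at 5 × 10⁴ cells/mL and treated in triplicate across a 0.39–100 range. Cultures were kept at 37 °C in humidified 5% CO2. At 72 h, MTT (5 mg/mL) was added for 4 h, formazan was dissolved in DMSO, and OD was read at 490 nm. IC50 is the concentration giving 50% growth inhibition, reported as mean ± S.D. of three independent experiments.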

| Structure (SMILES) | IC50 (Bel-7402) [nM] | IC50 [1] [nM] | IC50 (MGC-803) [nM] | IC50 (K562) [nM] |
| --- | --- | --- | --- | --- |
| C=C1C(=O)[C@@]23C(=O)OC[C@]4([C@@H](OC(C)=O)CCC(C)(C)[C@H]4C=O)[C@@H]2CC[C@H]1[C@H]3OC(=O)c1ccc(C)cc1 | 2090 | 1830 | 1900 | 1310 |
| C=C1C(=O)[C@@]23C(=O)OC[C@]4([C@@H](OC(C)=O)CCC(C)(C)[C@H]4C=O)[C@@H]2CC[C@H]1[C@H]3OC(=O)CC | 3780 | 2770 | 3220 | 1500 |
| C=C1C(=O)[C@@]23C(=O)OC[C@]4([C@@H](OC(C)=O)CCC(C)(C)[C@H]4C=O)[C@@H]2CC[C@H]1[C@H]3OC(=O)c1ccc(Cl)cc1 | 1510 | 1250 | 1730 | 870 |
| C=C1C(=O)[C@@]23C(=O)OC[C@]4([C@@H](OC(C)=O)CCC(C)(C)[C@H]4C=O)[C@@H]2CC[C@H]1[C@H]3OC(=O)c1ccc(OC)cc1 | 2470 | 1960 | 2530 | 1920 |
| C=C1C(=O)[C@@]23C(=O)OC[C@]4([C@@H](OC(C)=O)CCC(C)(C)[C@H]4C=O)[C@@H]2CC[C@H]1[C@H]3OC(=O)c1ccc(C(F)(F)F)cc1 | 5090 | 9160 | 5540 | 3150 |
| C=C1C(=O)[C@@]23C(=O)OC[C@]4([C@@H](OC(C)=O)CCC(C)(C)[C@H]4C=O)[C@@H]2CC[C@H]1[C@H]3OC(=O)c1ccccc1 | 3050 | 1990 | 2180 | 1400 |
